Assay results from different studies.
Each line is one published result; the experiments were not run side by side.
Target: Cannabinoid receptor 1 (CNR1, Homo sapiens, UniProt P21554)

The Ki of Cc1ccc(OC(C)(C)C(=O)N[C@@H](C)[C@@H](Cc2ccc(OCCF)cc2)c2cccc(C#N)c2)nc1 is reported as 0.1 nM (ligand displacement; radioligand).
With CCCCCc1cc(O)c(C/C=C(\C)CCC2OC2(C)C)c(O)c1 (centres unmarked) the Ki was > 10000 nM (ligand displacement; radioligand; cell membranes).
CC1(C)C(C(=O)c2cn(CCCCCF)c3ccccc23)C1(C)C has an EC50 of 159 nM (GTPγS binding; agonist; radiometric; cell membranes).
Cc1c(C(=O)N2CCC(C(N)=O)(c3ccccc3)CC2)nn(-c2ccc(Cl)cc2Cl)c1-c1ccc(Cl)cc1 gave a Kb of 0.4 nM (calcium signal; antagonist).
With CCOC(=O)C(CC)(CCCSCCOCCOCCOCCNC(=O)OC(C)(C)C)NC(=O)c1ccc(C2CC2)c(Cc2ccc(F)cc2)n1 (centres unmarked) the Ki was 589 nM (ligand displacement; radioligand; cell membranes).
CC/C(=C(\c1ccc(O)cc1)c1ccc(OCCN(C)C)cc1)c1ccccc1 has a Kb of 1600 nM (cAMP; antagonist).
For C=CCC(CC)(NC(=O)c1ccc(C2CC2)c(Cc2ccc(F)cc2)n1)C(=O)OCC (centres unmarked), the Ki was 2.9 nM (ligand displacement; radioligand; cell membranes).
The EC50 of CCCCCn1nc(C(=O)N[C@H](C(N)=O)C(C)C)c2ccccc21 is reported as 3.63 nM (calcium signal; agonist).
With CCCc1cc(O)c2c(c1)OC(C)(C)c1ccc(C)cc1-2 the Ki was 565 nM (ligand displacement; radioligand; cell membranes).
CCOC(=O)C(CC)(CCCSCCOCCOCCNc1ccc([N+](=O)[O-])c2nonc12)NC(=O)c1ccc(C2CC2)c(Cc2ccc(F)cc2)n1 (racemic) gave an EC50 of 600 nM (cAMP; agonist).
CCCCCc1cc2c(c(O)c1C(=O)O)C1C=C(C)CCC1C(C)(C)O2 (centres unmarked) gave a Ki of 1290 nM (ligand displacement; radioligand; cell membranes).
CCCCC/C=C\C/C=C\C/C=C\C/C=C\CCCC(=O)NCCCl gave a Ki of 0.74 nM (ligand displacement; radioligand; cell membranes).
For CCOC(=O)C(CC)(CCCSCCOCCOCCOCCOCCNC(=O)OC(C)(C)C)NC(=O)c1ccc(C2CC2)c(Cc2ccc(F)cc2)n1 (centres unmarked), the Ki was 731 nM (ligand displacement; radioligand; cell membranes).
The Ki of CCCCCc1cc(O)c(C/C=C(\C)CCC=C(C)C)c(O)c1 is reported as 3090 nM (ligand displacement; radioligand; cell membranes).
